FAS TE block: inhibitors of human fatty acid synthase thioesterase domain; P49327; recombinant FAS-TE, OMFH fluorogenic substrate, fluorescence endpoint; inhibition, % at 15 µM; 360,000 compounds, 0.67% hits; AID 602261;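 active means compounds whose normalised, plate-corrected inhibition of enzyme fluorescence in the single-dose primary screen is 50% or more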;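 further: 0% = DMSO with enzyme and 100% = substrate without enzyme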
Runt-CBFb FRET: Runt domain-CBFb interaction inhibition | Q01196+Q13951 | Cerulean-Runt/Venus-CBFb FRET ratio 530/480, 1 h | inhibition, % at 20 µM | 220,000 compounds, 0.46% hits;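 active means inhibition over about 50% at 20 µM in the single-dose screen, limit read from the data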;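 further: 0% = DMSO wells and 100% = excess unlabeled CBFb competitor control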
Target sequence (Q01196 whole entry, looked up, the tested form may be a part): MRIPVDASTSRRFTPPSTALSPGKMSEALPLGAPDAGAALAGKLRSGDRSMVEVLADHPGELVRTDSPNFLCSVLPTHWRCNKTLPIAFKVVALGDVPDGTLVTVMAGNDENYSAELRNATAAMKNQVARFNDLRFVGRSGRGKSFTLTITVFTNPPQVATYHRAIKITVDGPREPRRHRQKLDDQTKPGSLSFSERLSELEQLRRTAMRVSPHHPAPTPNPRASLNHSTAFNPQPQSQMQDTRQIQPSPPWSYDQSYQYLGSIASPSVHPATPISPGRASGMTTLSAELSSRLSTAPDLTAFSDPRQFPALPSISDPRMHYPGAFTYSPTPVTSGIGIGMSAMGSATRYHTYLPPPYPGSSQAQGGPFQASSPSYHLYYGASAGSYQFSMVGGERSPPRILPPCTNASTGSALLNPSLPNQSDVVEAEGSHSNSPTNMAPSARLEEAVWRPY
Target sequence (Q13951 whole entry, looked up, the tested form may be a part): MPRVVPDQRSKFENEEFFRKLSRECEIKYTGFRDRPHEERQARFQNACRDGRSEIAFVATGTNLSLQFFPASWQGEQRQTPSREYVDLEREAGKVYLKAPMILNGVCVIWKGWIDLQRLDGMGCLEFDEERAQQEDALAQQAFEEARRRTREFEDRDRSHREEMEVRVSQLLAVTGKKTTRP
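Assay system: Cerulean-tagged RUNX1 Runt domain (FRET donor) fusion protein / Amount: 100 nM each of Venus-CBFb and Cerulean-Runt domain / Medium: Tris buffer pH 7.5 with salts and BSA / Also added: Venus-CBFb 100 nM / Schedule: 1 h complex formation plus 1 h compound treatment, room temperature / Signal: FRET fluorescence / Read-out: loss of energy transfer signal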
RanGTP-Impb inh: inhibitors of RanGTP-importin-beta interaction, primary screen, biochemical, FRET, CFP-Ran, YFP-importin-beta, homogeneous; cell-free CFP-Ran/YFP-importin-beta FRET ratio; AID 2216; inhibition, % (concentration not given with the values); 300,000 compounds, 1.1% hits;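 active means more than half of the replicate wells show a fall in the fluorescence ratio signal beyond about 16%, limit read from the data, passing the limit was not always enough; inconclusive means exactly half of the replicate wells pass the set limit; inactive means fewer than half of replicates pass the limit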;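 further: 0% = DMSO wells and 100% = Ran loaded with GDP instead of GTP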
m-calpain inh: blocks pig calpain II enzyme activity; purified calpain II, fluorogenic peptide substrate, 30 min; inhibition, % at 16 µM; 220,000 compounds, 0.37% hits; AID 1236;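 active means inhibition above about 50%, limit read from the data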
Runt-SMMHC FRET: inhibitors of human RUNX1 Runt domain binding to CBFb-SMMHC. Q01196+Q13951. Cerulean-Runt/Venus-CBFb-SMMHC FRET ratio 530/480, 1 h. inhibition, % at 20 µM. 220,000 compounds, 0.74% hits. AID 1434;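 active means mean inhibition across duplicate retests at 20 µM reaching about 50%, limit read from the data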;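 further: 0% = DMSO wells and 100% = wells with excess untagged CBFb-SMMHC; inhibitors lower the FRET ratio by blocking Runt binding to CBFb-SMMHC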
* = called active by the depositor. A selection: hits, their analogues and other compounds. The true share with any hit is near 2.1%.

Results for O=C1OC(c2cccc([N+](=O)[O-])c2)C2(CCCC2)C(=O)C12CCCCC2 (centres undefined) ?
FAS TE block: 39.3; Runt-CBFb FRET: 0.6; RanGTP-Impb inh: 2.3; m-calpain inh: 52.9*; Runt-SMMHC FRET: 2.4

What do the screens show for `C=CCNC(=O)CN1N=C(c2ccc(C)cc2)CCC1=O`?
FAS TE block: -5.9; RanGTP-Impb inh: -5.1

How did CCN(CC)CCn1c(SCC(=O)Nc2ccc3c(c2)CCC3)nc2ccccc2c1=O do in these assays?
FAS TE block: 1.2

Results for N#Cc1c(C(F)(F)F)cc(-c2ccc(F)cc2)nc1SCC(=O)O ?
FAS TE block: 17.2; Runt-CBFb FRET: -1.2; RanGTP-Impb inh: -0.5; m-calpain inh: 2.0; Runt-SMMHC FRET: 0.3

What do the screens show for `C(=C\c1ccccc1)/CN1CCN(C(c2ccnc3ccccc23)c2nnnn2C2CCCC2)CC1` (centres undefined)?
FAS TE block: 11.3

What do the screens show for `COC(=O)c1cn(Cc2cccnc2)c(=O)c2ccccc12`?
FAS TE block: -5.6; Runt-CBFb FRET: 0.7; RanGTP-Impb inh: 0.5; m-calpain inh: -6.8; Runt-SMMHC FRET: 1.5

What do the screens show for `O=C(O)c1ccc(N/N=C/c2ccncc2)cc1`?
FAS TE block: -2.1; RanGTP-Impb inh: 3.9

Results for Nc1cccc2c1C(=O)N(CCOc1ccc(F)cc1)C2=O ?
FAS TE block: 1.6; RanGTP-Impb inh: 26.3*

How did Cc1cc(NS(=O)(=O)c2ccc(NC(=S)NC(=O)c3ccc(C(C)(C)C)cc3)cc2)no1 do in these assays?
FAS TE block: -23.6; Runt-CBFb FRET: -6.7; RanGTP-Impb inh: -11.9; m-calpain inh: 63.5*; Runt-SMMHC FRET: 0.8

Results for Clc1nnc(NC2CCCCC2)c(Cl)c1Cl ?
FAS TE block: -0.5

Results for COc1ccccc1NC(=O)CSc1nc2[nH]ncc2c(=O)[nH]1 ?
FAS TE block: -10.0; RanGTP-Impb inh: 1.0

How did COc1ccccc1C(=O)NNC(=O)C1CC=CCC1 (centres undefined) do in these assays?
FAS TE block: -2.1; RanGTP-Impb inh: 3.9

How did CCCNc1cc(=S)nc(N)[nH]1 do in these assays?
FAS TE block: -3.8; Runt-CBFb FRET: 36.0; RanGTP-Impb inh: 36.5*; m-calpain inh: 29.3; Runt-SMMHC FRET: 22.1

Results for CCCCCCSc1nnc(-c2cnn(-c3ccccc3)c2-n2cccc2)n1C ?
FAS TE block: 23.5; Runt-CBFb FRET: -5.5; RanGTP-Impb inh: -4.5; m-calpain inh: 55.6*; Runt-SMMHC FRET: -1.7

What do the screens show for `CN1CC=C2C(C#N)=C(N)C(C#N)(C#N)[C@H](c3ccoc3)[C@H]2C1`?
FAS TE block: -55.7; Runt-CBFb FRET: 39.3; RanGTP-Impb inh: 51.5*; m-calpain inh: -3.8; Runt-SMMHC FRET: 59.0*

How did Cc1cccc(C)c1-n1cccc1/C=C1\SC(=S)N(c2cccc(C(=O)O)c2)C1=O do in these assays?
FAS TE block: -5.5; Runt-CBFb FRET: 12.9; RanGTP-Impb inh: 0.1; m-calpain inh: 110.5*; Runt-SMMHC FRET: -23.7

How did CCOC(=O)C1=CNS(=O)(=O)NC1c1cccc(O)c1 (centres undefined) do in these assays?
FAS TE block: -4.1

What do the screens show for `CCCn1c(=N)c(C#N)cc2c(=O)n3cccc(C)c3nc21`?
RanGTP-Impb inh: 147.5*; m-calpain inh: -130.1

How did Cc1noc(C)c1COc1ccc(C(=O)OCc2nnc(-c3ccc(Cl)cc3)o2)cc1 do in these assays?
FAS TE block: 21.1; Runt-CBFb FRET: -1.6; RanGTP-Impb inh: 2.2; m-calpain inh: 51.2*; Runt-SMMHC FRET: -1.6

What do the screens show for `CCN(CC(=O)Nc1ccc(NC(C)=O)cc1)C(=O)c1ccc(N2C(=O)c3ccccc3C2=O)cc1`?
FAS TE block: 1.5

Results for CC(=O)c1c(N2CCN(Cc3ccc4c(c3)OCO4)CC2)nc(=S)n(-c2ccccc2)c1C ?
FAS TE block: -6.3; Runt-CBFb FRET: 5.9; RanGTP-Impb inh: 1.3; m-calpain inh: -9.6; Runt-SMMHC FRET: 1.1

What do the screens show for `CNS(=O)(=O)c1ccc(C)c(S(=O)(=O)NC)c1`?
FAS TE block: -9.9; Runt-CBFb FRET: -1.8; RanGTP-Impb inh: -1.2; m-calpain inh: 11.6; Runt-SMMHC FRET: 0.1

What do the screens show for `Cc1cccn2c(=O)c3cc(C(=O)NCc4cccnc4)c(=N)n(C(C)C)c3nc12`?
FAS TE block: -9.4; Runt-CBFb FRET: 19.3; RanGTP-Impb inh: 182.5*; m-calpain inh: inactive; Runt-SMMHC FRET: 78.7*

How did COC(=O)c1c(C#N)c(N)nc2c1CCC2 do in these assays?
FAS TE block: -0.3; Runt-CBFb FRET: 96.4*; RanGTP-Impb inh: 66.0*; m-calpain inh: inactive; Runt-SMMHC FRET: 61.6*

Results for Cc1ccccc1COC(=O)c1cc([N+](=O)[O-])ccc1N1CCOCC1 ?
FAS TE block: 36.0; RanGTP-Impb inh: -4.0

How did CS(=O)(=O)N1CCc2cc(NC(=O)c3ccc(Cl)cc3Cl)ccc21 do in these assays?
FAS TE block: -2.4; Runt-CBFb FRET: -0.5; RanGTP-Impb inh: -0.9; m-calpain inh: 50.4*; Runt-SMMHC FRET: 2.1

What do the screens show for `O=C1c2ccccc2C(=O)N1CCCc1nc2ccccc2c(=O)n1Cc1ccco1`?
FAS TE block: 32.5; Runt-CBFb FRET: 130.0*; RanGTP-Impb inh: 5.9; m-calpain inh: 41.2; Runt-SMMHC FRET: 6.8

What do the screens show for `CCc1cc2c(-c3ccccc3)cc(=O)oc2cc1OC(C)C(=O)O` (centres undefined)?
FAS TE block: -0.5; RanGTP-Impb inh: 9.5

What do the screens show for `COc1ccc(C2c3ccc(O)cc3Oc3ncn(CC(C)C)c(=N)c32)cc1` (centres undefined)?
FAS TE block: -4.8; Runt-CBFb FRET: 41.4; RanGTP-Impb inh: 12.6; m-calpain inh: 10.5; Runt-SMMHC FRET: 62.4*

Results for COc1ccc(/C=N/Nc2cc(N3CCCC3)nc(N3CCCC3)n2)cc1 ?
FAS TE block: 10.6; Runt-CBFb FRET: 1.4; RanGTP-Impb inh: 60.2*; m-calpain inh: -23.7; Runt-SMMHC FRET: -3.2

Results for CCN1CC=C2C(C#N)=C(N)C(C#N)(C#N)C(CCc3ccccc3)C2C1 (centres undefined) ?
FAS TE block: -13.7; Runt-CBFb FRET: 108.2*; m-calpain inh: -291.1; Runt-SMMHC FRET: 37.9

What do the screens show for `Cc1ccccc1-c1ccc(/C=C2/SC(N3CCOCC3)=NC2=O)o1`?
FAS TE block: 8.6; Runt-CBFb FRET: -20.8; RanGTP-Impb inh: 20.2*; m-calpain inh: 4.4; Runt-SMMHC FRET: -42.3

Results for COc1cccc(C2=CC(c3ccc(N(C)C)cc3)n3nnnc3N2)c1 (centres undefined) ?
FAS TE block: -4.6; Runt-CBFb FRET: 2.3; RanGTP-Impb inh: -11.2; m-calpain inh: 0.5; Runt-SMMHC FRET: -26.9

What do the screens show for `Cc1cccc([C@@H]2[C@@H]3C(=O)N(Cc4ccccc4)C(=O)[C@@H]3[C@]3(Cc4ccccc4)C(=O)N(c4cccc(Cl)c4)C(=O)N23)c1`?
FAS TE block: 81.6*; RanGTP-Impb inh: 1.4

Results for c1ccc(CCNc2nc3ccccc3n3nnnc23)cc1 ?
FAS TE block: -9.5; Runt-CBFb FRET: 4.0; RanGTP-Impb inh: 6.0; m-calpain inh: -195.2; Runt-SMMHC FRET: 3.1

Screening data (PubChem)
